Results filed as inconclusive are left out.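 Rule for the calls, unless noted: active = viability increase at or above a cutoff of the median across tested compounds plus 3 SD (cut at about 8.5% in these data, passing the limit was not always enough); inconclusive = some gains above the cutoff, reason not given; inactive = the rest.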
What was measured:
[1] = S. cerevisiae growth inhibition in permissive medium (OD615), pilot counter-assay for S. cerevisiae lifespan shortening project, permissive growth control (AID 705;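 active = growth inhibition above 25% in both replicates, a cutoff set 3 SD above the mean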); conditions: OD615, 24 h, at 10 µM, stronger effect = higher value
Method in brief: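 System: S. cerevisiae with engineered DeaD lifespan system / Measured by: absorbance (optical density) at 615 nm / Read-out: reduction in yeast growth (OD615) / Times: 4 h cell pre-growth, 24 h exposure at 30 °C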

[2] = S. cerevisiae growth inhibition in restrictive medium, OD615, pilot screen, restrictive growth control, yeast lifespan reduction project (AID 706;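 active = growth inhibition above a set limit, 3 SD over mean compound inhibition, in both replicates, cut at about 43% in these data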;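 note: modified DeaD lifespan yeast strain shifted to restrictive glucose medium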); conditions: OD615, 48 h, at 10 µM, stronger effect = higher value
Method in brief: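 System: Engineered S. cerevisiae DeaD strain | Buffer or medium: Glucose-based CSMM-D restrictive medium | Schedule: 4 h pre-incubation, 48 h exposure at 30 °C | Technique: Optical density at 615 nm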

[3] = doxorubicin toxicity protection in MRP-1 cells – H69AR cells, CellTiter-Glo, duplicate, MRP-1 activator project, pilot screen (AID 807); conditions: H69AR viability with doxorubicin, CellTiter-Glo luminescence; at 10 µM; stronger effect = higher value;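 note: compound pretreatment 18-22 h then 72 h combined with doxorubicin; 0% = doxorubicin alone and 100% = vehicle without doxorubicin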
[4] = viability of HCT116 without oncogenic beta-catenin – human colon tumor cells, pilot screen (AID 823;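 active = cell viability at or below a set limit in both duplicate runs, the limit being the all-compound median minus 4 SD, cut at about 23% in these data, passing the limit was not always enough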;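 note: 0% = wells killed by 20 µM Hyamine and 100% = untreated DMSO cell wells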); conditions: HCT116 beta-catenin knockout viability, CellTiter-Glo, 60 h; at 10 µM; stronger effect = lower value
[5] = viability of PTEN-null HCT116 cells – cell-based, HCT116 clonal line, CellTiter-Glo, pilot screen (AID 824;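 active = viability at or below 27.92% in each of two runs, the all-compound median minus 4 SD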;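 note: 0% = 20 µM Hyamine control and 100% = vehicle cell control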); conditions: HCT116 PTEN-deleted viability, 60 h, at 10 µM, stronger effect = lower value
[6] = RAM pathway blockade in budding yeast – dse1pr::URA3 reporter, 5-FOA selection, pilot screen (AID 869;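 active = inhibition over a set limit, the all-compound mean plus 3 SD, in both replicate runs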;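 note: 0% = DMSO wells with no growth and 100% = 10 µM 1-NA-PP1 with full growth; RAM network block rescues cells from 5-FOA so hits raise OD615 growth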); conditions: S. cerevisiae dse1pr::URA3 5-FOA growth, OD615, 2 d; at 10 µM; stronger effect = higher value; strain carries analog-sensitive mutant Cbk1 kinase
[7] = RAM signaling pathway blockade in yeast – S. cerevisiae, Pdr1DBD-CYC8 efflux-inhibited sensitized strain, primary screen (AID 1298;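 active = RAM network inhibition above 8.4% in each of two replicates, 3 SD over the compound average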;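 note: 0% = DMSO untreated cells without growth and 100% = 10 µM 1-NA-PP1 full growth; higher means more yeast growth rescued from 5-FOA killing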); conditions: S. cerevisiae cbk1-as DSE1-URA3 strain, 5-FOA growth OD615, 2 d; at 50 µM; stronger effect = higher value

O=C(c1cnn2ccccc12)N1CCc2ccccc21
inactive: growth inhibition [1] 0.67% | growth inhibition [2] -5.48% | viability increase [3] -2.13% | viability [4] 97.9% | viability [5] 91.9% | inhibition [6] 1.33% | RAM network inhibition [7] 1.54%

Cn1c(SCC(=O)N2CCCCCC2)nc2c([nH]c3ccccc32)c1=O
inactive: growth inhibition [1] -14.3% | growth inhibition [2] -27.8% | viability increase [3] -5.85% | viability [4] 89% | viability [5] 86.7% | inhibition [6] 3.46% | RAM network inhibition [7] 8.37%

CC(=O)CCS(=O)(=O)c1ccc(C)c(C)c1
inactive: growth inhibition [1] -1.55% | growth inhibition [2] -7.75% | viability increase [3] -6.33% | viability [4] 71.6% | viability [5] 90.2% | inhibition [6] 0.885% | RAM network inhibition [7] 1.15%

CC(C)N(C(=O)COc1ccc(Br)cc1Cl)C(C)C
inactive: growth inhibition [1] -6.94% | growth inhibition [2] -12.8% | viability increase [3] 0.81% | viability [4] 76.5% | viability [5] 83.1% | inhibition [6] 1.12% | RAM network inhibition [7] 0.74%

Cc1ccc(C(=O)CC(C(=O)O)c2cn(CCC#N)c3ccccc23)cc1 (stereo not drawn)
inactive: growth inhibition [1] -4% | growth inhibition [2] 3.92% | viability increase [3] -1.96% | viability [4] 98.3% | viability [5] 104% | inhibition [6] 0.735% | RAM network inhibition [7] 3.81%

O=C(CSc1nc2ccccc2o1)NCc1ccco1
inactive: growth inhibition [1] -11.6% | growth inhibition [2] -16% | viability increase [3] -3.53% | viability [4] 102% | viability [5] 98% | inhibition [6] 0.97% | RAM network inhibition [7] 5.5%

COc1ccc(C)cc1Nc1cc(C)nc2nc(C)nn12
inactive: growth inhibition [1] -8.41% | growth inhibition [2] 1.49% | viability increase [3] -4.98% | viability [4] 64.4% | viability [5] 57.3% | inhibition [6] 1.47% | RAM network inhibition [7] 0.57%

COc1cc(C(=O)n2nc(C)cc2C)cc(OC)c1OC
inactive: growth inhibition [1] -9.3% | growth inhibition [2] -12.6% | viability increase [3] -0.4% | viability [4] 99.5% | viability [5] 98.9% | inhibition [6] 1.08% | RAM network inhibition [7] 2.67%

Cc1ccc(CNC(=O)CN(C)S(=O)(=O)c2cccc3cccnc23)cc1
inactive: growth inhibition [1] -2.75% | growth inhibition [2] 6.15% | viability increase [3] -1.21% | viability [4] 99.4% | viability [5] 92.9% | inhibition [6] 2.25% | RAM network inhibition [7] -1.33%

CSc1nc2c(c(=O)n1-c1ccc(F)cc1)SCC2
inactive: growth inhibition [1] -9.67% | growth inhibition [2] -24.3% | viability increase [3] -1.07% | viability [4] 102% | viability [5] 93.7% | inhibition [6] 2.19% | RAM network inhibition [7] 4.08%

Cc1csc2nc(CNC(=O)C3CC=CCC3C(=O)O)cn12 (stereo not drawn)
inactive: growth inhibition [1] -3.37% | growth inhibition [2] 16.7% | viability increase [3] -2.9% | viability [4] 93.7% | viability [5] 94% | inhibition [6] 2.62% | RAM network inhibition [7] -0.42%

C=CCSC1=N/C(=C\c2ccc(C)o2)C(=O)S1
inactive: growth inhibition [1] -9.79% | growth inhibition [2] -6.84% | viability increase [3] -3.69% | viability [4] 101% | viability [5] 98.6% | inhibition [6] 1.58% | RAM network inhibition [7] 2.06%

Cc1cc(NCc2ccc3c(c2)OCO3)n2nc(C)nc2n1
inactive: growth inhibition [1] -16.8% | growth inhibition [2] -2% | viability increase [3] -0.9% | viability [4] 94.4% | viability [5] 87.5% | inhibition [6] 0.44% | RAM network inhibition [7] -0.15%

Cc1ccc(-c2nc(CS(=O)CC(=O)N3CCN(c4ncccn4)CC3)c(C)o2)cc1 (stereo not drawn)
inactive: growth inhibition [1] -0.52% | growth inhibition [2] 10.7% | viability increase [3] -2.28% | viability [4] 76.8% | viability [5] 90.2% | inhibition [6] 2.31% | RAM network inhibition [7] 4.78%

O=C(CCCOc1ccccc1)NCC1CCCO1 (stereo not drawn)
inactive: growth inhibition [1] -3.87% | growth inhibition [2] -6.75% | viability increase [3] -2.68% | viability [4] 96.5% | viability [5] 91.5% | inhibition [6] 4.06% | RAM network inhibition [7] 0.83%

CCOC(=O)C1Cn2c(nc3c(c2=O)C(C)(C)Cc2ccccc2-3)S1 (stereo not drawn)
inactive: growth inhibition [1] -1.77% | growth inhibition [2] 2.82% | viability increase [3] 0.36% | viability [4] 90.2% | viability [5] 88.5% | inhibition [6] 3.48% | RAM network inhibition [7] 8.31%

O=C(O)CCC(=O)N1CCc2cc(S(=O)(=O)N3CC=C(c4ccccc4)CC3)ccc21
inactive: growth inhibition [1] 5.99% | growth inhibition [2] 4.92% | viability increase [3] -2.14% | viability [4] 104% | viability [5] 93.9% | inhibition [6] 3.79% | RAM network inhibition [7] 7.9%

Cn1c2ccccc2c2c(C(=O)O)cn(C3CCCC3)c(=O)c21
inactive: growth inhibition [1] 3.4% | growth inhibition [2] 1.83% | viability increase [3] -3.21% | viability [4] 91.4% | viability [5] 91.7% | inhibition [6] 1.46% | RAM network inhibition [7] 4.9%

CCCOC(=O)c1ccc(OCC(O)CN2C(=O)NC(C)(C)C2=O)cc1 (stereo not drawn)
inactive: growth inhibition [1] 1.83% | growth inhibition [2] 1.78% | viability increase [3] -0.77% | viability [4] 96.9% | viability [5] 97.2% | inhibition [6] 0.14% | RAM network inhibition [7] 0.77%

Cc1cccc(-n2ncc3c(N(C)Cc4ccccc4)ncnc32)c1
inactive: growth inhibition [1] -2.16% | growth inhibition [2] -0.895% | viability increase [3] 5.35% | viability [4] 109% | viability [5] 88.7% | inhibition [6] 0.7% | RAM network inhibition [7] 4.33%

COc1ccc(NC(=O)N2CCC(c3ccccc3)C2)c(OC)c1 (stereo not drawn)
inactive: growth inhibition [1] -3.06% | growth inhibition [2] 9.96% | viability increase [3] 1.59% | viability [4] 90.9% | viability [5] 90.2% | inhibition [6] 0.67% | RAM network inhibition [7] -1.49%

c1ccc(-c2noc(CSc3nnnn3-c3ccccc3)n2)cc1
inactive: growth inhibition [1] -10.7% | growth inhibition [2] 22.4% | viability increase [3] 0.25% | viability [4] 97.8% | viability [5] 94% | inhibition [6] 0.485% | RAM network inhibition [7] 3.86%

Cn1ccnc1SCC(=O)Nc1cccc(C(F)(F)F)c1
inactive: growth inhibition [1] 0.76% | growth inhibition [2] 10.5% | viability increase [3] -4.88% | viability [4] 96.4% | viability [5] 96.8% | inhibition [6] 0.71% | RAM network inhibition [7] 4.72%

CC1CCN(c2nc3c(c(=O)[nH]c(=O)n3C)n2Cc2ccccc2Cl)CC1
inactive: growth inhibition [1] -10.2% | growth inhibition [2] -20.9% | viability increase [3] -6.47% | viability [4] 87.6% | viability [5] 72% | inhibition [6] 2.75% | RAM network inhibition [7] 9.67%

Reference: PubChem BioAssay
